Compound activity from PubChem.
Rows were chosen to be rich in hits. Some 3.5% of all compounds tested hit in one or more screens of this group.
MrgX1 antagonist: antagonists of human MrgX1 receptor; Q96LB2; MRGX1-HEK293 calcium flux, Fluo-4, BAM8-22 antagonism; stronger effect = lower value; B-score at 10 µM; actives 1.3% (n = 310,000);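 active means calcium-response B-score plate-corrected more than 3 library SD below zero, starting fluorescence within 5 deviations, no agonist response on first addition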;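 further: peak minus trough fluorescence over baseline after final BAM8-22 challenge near maximal dose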
Target sequence (Q96LB2 whole entry, looked up): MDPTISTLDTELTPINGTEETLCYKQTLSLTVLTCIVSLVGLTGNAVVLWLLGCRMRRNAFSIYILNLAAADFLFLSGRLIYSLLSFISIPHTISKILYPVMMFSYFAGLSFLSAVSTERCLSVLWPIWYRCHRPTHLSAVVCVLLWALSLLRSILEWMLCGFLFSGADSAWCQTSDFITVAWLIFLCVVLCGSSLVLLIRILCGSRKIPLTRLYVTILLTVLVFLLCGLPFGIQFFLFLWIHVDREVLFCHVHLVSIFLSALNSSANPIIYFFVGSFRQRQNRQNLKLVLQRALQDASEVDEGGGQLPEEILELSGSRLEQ
RGS4 block: inhibitors of human RGS4; HEK293 M3R/RGS4 inducible, Fluo-4 calcium flux; stronger effect = higher value; triggered by carbachol at its EC20; B-score at 10 µM; actives 0.45% (n = 310,000);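 active means B-score, a plate-corrected calcium signal, over three deviations above library mean, with baseline fluorescence within five deviations of library mean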;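 further: RGS4 expression induced by doxycycline in cells with stable M3 receptor; B-score is computed from the integrated fluorescence ratio over baseline after carbachol; higher B-score means a larger calcium signal and so more RGS4 inhibition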
Target sequence (P49798 whole entry, looked up): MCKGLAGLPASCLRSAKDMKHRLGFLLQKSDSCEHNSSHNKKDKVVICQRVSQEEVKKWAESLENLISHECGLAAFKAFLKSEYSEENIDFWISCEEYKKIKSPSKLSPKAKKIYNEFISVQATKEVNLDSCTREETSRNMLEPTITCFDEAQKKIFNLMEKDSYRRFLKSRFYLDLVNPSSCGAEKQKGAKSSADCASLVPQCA
MrgX1 allo act: allosterically activates human MrgX1 receptor signaling; Q96LB2; MrgX1-HEK293, Fluo-4 calcium flux, FDSS; stronger effect = higher value; B-score at 10 µM; actives 0.63% (n = 310,000); AID 588675;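 active means plate-corrected calcium response at least 3 library SD above typical, normal starting fluorescence, not activating the receptor alone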;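 further: compound read alongside a low EC10 to EC30 dose of BAM8-22 agonist; peak minus trough fluorescence over baseline measured at the second addition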
RGS4 act: RGS4 potentiation or activation; HEK293 M3R/inducible RGS4, carbachol calcium flux Fluo4; stronger effect = lower value; B-score at 10 µM; actives 0.92% (n = 310,000); AID 463111;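 active means B-score of the integrated calcium signal more than 4 SD below the library mean, with starting fluorescence not abnormally high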;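 further: negative B-score means reduced calcium response which marks RGS4 activation or potentiation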
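Detection: kinetic calcium fluorescence imaging with Fluo4-AM dye, 2 µM / Material: HEK293 cells with stable M3R and inducible RGS4 / Schedule: recording 10 s baseline at 1 Hz, 100 s post-agonist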
MrgX1 agonist: human MrgX1 receptor agonism, primary screen. MrgX1-HEK293 cells, Fluo-4 calcium fluorescence, agonist mode; stronger effect = higher value. AID 588627. Q96LB2. actives 0.44% (n = 310,000). B-score at 10 µM;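 active means calcium response B-score plate-corrected fluorescence ratio at least 3 library SD, with starting fluorescence B-score inside 5 SD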
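Material: MrgX1-expressing HEK293 cells / Dosing: compound as first of three additions / Incubation: overnight seeding, then 1 h dark dye loading / Signal: Fluo-4 NW calcium fluorescence / Evaluation: B-scored fluorescence response ratio / Benchmarks: positive and negative control wells on each plate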
RGS4 inh valid: RGS4 inhibitor validation. shares compounds with RGS4 block. HEK293 M3R/RGS4, carbachol calcium Fluo-4 fluorescence; carbachol added at its EC20; 0 = buffer wells, 100 = carbachol control. calcium response, % at 10 µM. actives 65% (n = 1,700). AID 492999;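 active means duplicate-averaged calcium response above the buffer-only control mean plus 5 SD of those controls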;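 further: integrated fluorescence ratio F max minus min over baseline F0; higher response in RGS4-induced cells means RGS4 inhibition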
RGS4 uninduced: counter-screen for RGS4 inhibitors: effect in non-induced cells | actives 20% (n = 1,900) | activity (percent), % at 10 µM | AID 493000 | shares compounds with RGS4 block | HEK293 M3R non-induced, carbachol calcium Fluo-4; submaximal (EC20) carbachol stimulus; buffer wells 0%, carbachol control wells 100%; call rule not given here;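 further: RGS4 induction absent so cells express M3R without RGS4; higher means more calcium signal and flags a non-specific hit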
M3R basal Ca ctr: second counter-screen for RGS4 inhibitors: non-induced cells without carbachol; shares compounds with RGS4 block; calcium response (agonist-mode artifact), % at 10 µM; AID 493001; HEK293 M3R/RGS4 non-induced, Fluo-4 calcium, no carbachol; normalised: buffer wells 0%, carbachol wells 100%; actives 22% (n = 1,900);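 active means duplicate-averaged calcium rise in uninduced cells above buffer wells' mean plus 5 SD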
* = called active by the depositor; i = inactive; . = no result given.

SMILES	MrgX1 antagonist	RGS4 block	MrgX1 allo act	RGS4 act	MrgX1 agonist	RGS4 inh valid	RGS4 uninduced	M3R basal Ca ctr
CCOc1ccc(CCNC(=O)COC(=O)c2ccc(S(C)(=O)=O)cc2)cc1OCC	i	i	i	i	i	.	.	.
O=C(Cc1c(Cl)cccc1Cl)OCC(=O)N1CCN(C(=O)c2ccco2)CC1	i	i	i	i	i	.	.	.
O=C(c1ccco1)N1CCN(c2ncnc3c(-c4ccc(Cl)cc4)nsc23)CC1	i	5.2*	i	i	i	i	i	i
CC(C)Oc1ccc(C(=O)/C=C2/C(=O)Nc3ccccc32)cc1	i	5.1*	i	i	i	10%*	72%*	i
O=C(NCc1ccccc1F)C1CCCN1C(=O)Nc1ccc(Cl)cc1 (stereo not drawn)	i	i	i	i	i	.	.	.
COc1ccc(CNC(=O)CCNS(=O)(=O)c2ccc(Cl)cc2)cc1	i	i	i	i	i	.	i	i
CCN(CC)S(=O)(=O)c1cccc(C(=O)OCC(=O)c2ccc3c(c2)OCCO3)c1	i	i	i	i	i	.	.	.
Cc1cccc(C)c1NC(=O)[C@@]1(CC(=O)O)CC(/C=C/c2ccccc2)=NO1	i	i	i	i	i	.	.	.
Cc1ccc(C(=O)/C=C/c2ccc3ncccc3c2)cc1	i	7.8*	i	i	i	22%*	36%*	i
Cc1ccc(N(CC(=O)NC(C)C)C(=O)CCC(=O)Nc2nccs2)cc1C	i	i	i	i	i	.	.	.
CCOc1ccc(OCc2ccc(C(=O)N/N=C(\C)c3ccccn3)cc2)cc1	i	i	i	i	i	.	.	.
COc1ccccc1NS(=O)(=O)c1cc(NC(=O)Nc2cccc(C)c2)ccc1N1CCCCC1	i	i	i	i	i	.	.	.
O=c1cc(-c2ccc(Cl)cc2)oc(=O)[nH]1	i	i	i	i	i	.	.	.
COCCn1c(C)cc(C(=O)CSc2nc(C)c(C)c(C)n2)c1C	i	i	i	i	i	.	.	.
Cc1ccc(/C=C/C(=O)c2ccccc(=O)c2O)cc1C	i	11*	i	i	i	48%*	i	72%*
Cc1nc2cc3sc(C)nc3cc2s1	i	i	i	i	i	.	.	.
C/C(=N\N=C1\NC(=O)C(CC(=O)Nc2ccc(C)c(Cl)c2)S1)C(C)C (stereo not drawn)	i	i	i	i	i	.	30%*	i
CCC(=O)Nc1ccccc1C(=O)OCC(=O)c1ccccc1	i	i	i	i	i	.	.	.
N#C/C(=C/c1cccc(O)c1)C(=O)NCc1ccc(Cl)cc1	i	5.9*	i	i	i	80%*	73%*	i
COC(=O)CSc1[nH]c2ccccc2c1[N+](=O)[O-]	i	16*	i	i	i	44%*	i	i
Cc1ccc(Nc2c(-c3ccc(C)o3)nc3cnccn23)cc1	i	i	i	i	i	i	i	i
CCc1ccc2[nH]c(=O)c(CN(Cc3ccccc3OC)Cc3nnnn3Cc3ccco3)cc2c1	i	i	i	i	i	i	i	18%*
O=C(N/N=C/c1ccco1)c1cccc(S(=O)(=O)Nc2ccccc2Cl)c1	i	i	i	i	i	.	.	.
O=C(CNC(=O)c1ccc2c(c1)OCCO2)N/N=C/c1cccc(Br)c1	i	i	i	i	i	.	.	.
CCc1cccc(NC(=O)C2CC2c2ccccc2)c1 (stereo not drawn)	i	i	i	i	i	.	.	.
SMILES	MrgX1 antagonist	RGS4 block	MrgX1 allo act	RGS4 act	MrgX1 agonist	RGS4 inh valid	RGS4 uninduced	M3R basal Ca ctr
CC(C)c1nc(SCC(=O)Nc2ccc(C(=O)O)cc2)c2c3c(sc2n1)CCCC3	i	4.7*	i	i	i	13%*	i	i
CNc1c(NS(=O)(=O)c2ccc(C3CCCCC3)cc2)c(=O)oc2ccccc12	i	i	i	i	i	.	.	.
CC1CCN(C(=O)COc2ncnc3ccccc23)CC1	i	i	i	i	i	.	.	.
COc1ccc(-n2c3c(cc(C(=O)Nc4ccc(C)cc4)c2=O)C(=O)CCC3)cc1	i	i	i	i	i	.	.	.
O=C(CN1C(=O)S/C(=C\C=C\c2ccccc2)C1=O)N1CCOCC1	i	8.5*	i	i	i	9.5%*	i	i
O=C(O)c1ccccc1C(=O)NCc1ccc2c(c1)OCO2	i	i	i	i	i	.	.	.
Cc1cccc(C)c1NC(=O)NN=C1CCCCC1	i	i	i	i	i	.	.	.
Cc1cc(C)cc(N(CC(=O)Nc2ccc(C(F)(F)F)cc2)S(=O)(=O)c2c(C)[nH]c(=O)[nH]c2=O)c1	i	6.5*	i	i	i	i	i	i
CCCCCCC(=O)N1CCC(c2nc3c(nnn3Cc3ccccc3Cl)c(=O)[nH]2)CC1	i	i	i	i	i	.	.	.
C=CCNC(=S)NNc1nc2c(c(=O)[nH]1)C1(CCCC1)Cc1ccccc1-2	i	9.8*	i	i	i	22%*	i	i
CSc1ccccc1OCc1cc(C(=O)NCCN2CCCC(O)C2)no1 (stereo not drawn)	i	i	i	i	i	.	.	.
Cc1ccoc1C(=O)Nc1cccc2ccccc12	i	i	i	i	i	.	.	.
COc1cc(/C=C/[N+](=O)[O-])ccc1OCc1cccc(C(=O)O)c1	.	72*	.	i	.	174%*	57%*	8.0%*
CC(C)(C)C(=O)CNS(=O)(=O)c1ccc(S(=O)(=O)NC2CC2)cc1	i	i	i	i	i	.	.	.
